CRFR2-BP antag: antagonists of CRF-binding protein/CRF-R2 receptor complex. HEK293 CRF-R2/CRF-BP, CRF-induced calcium fluorescence. 350,000 compounds, 0.59% hits. inhibition, % at 11.8 µM;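 active = inhibition of the ligand-induced calcium signal above about 50% at the single tested concentration, limit read from the data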
KLK7 zymogen act: proKLK7 (human) activation, primary screen. P49862. purified proKLK7, EDANS-DABCYL substrate fluorescence; 100% is mature enzyme control, 0% vehicle. activation, % at 7 µM. 370,000 compounds, 0.9% hits;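 active = activation above the mean of all tested compounds plus 3 SD, computed per campaign excluding outliers beyond control limits, cut at about 13% in these data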
CRFR2-BP ag: agonists of human CRF-binding protein/CRF-R2 receptor complex; activation, % at 13.2 µM; 350,000 compounds, 0.46% hits; AID 588473; HEK293 CRF-R2/CRF-BP, calcium dye fluorescence (FLIPR); percent of saturating CRF peptide response;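 active = activation of at least 50%, plus an integration ratio under a set limit after plate pattern correction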
DDE Tn7 FP inh: DD(E)-Tn7 binding inhibition, primary FP screen | P02675 | FP displacement of FITC-Tn7 peptide from fibrin DD(E); 0% = median of compound wells per plate | inhibition, % at 8.3 µM | 370,000 compounds, 0.13% hits | AID 720508;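 active = inhibition above the mean of compounds falling within the control limits plus 3 SD of them, cut at about 14% in these data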
Target sequence (P02675 whole entry, looked up): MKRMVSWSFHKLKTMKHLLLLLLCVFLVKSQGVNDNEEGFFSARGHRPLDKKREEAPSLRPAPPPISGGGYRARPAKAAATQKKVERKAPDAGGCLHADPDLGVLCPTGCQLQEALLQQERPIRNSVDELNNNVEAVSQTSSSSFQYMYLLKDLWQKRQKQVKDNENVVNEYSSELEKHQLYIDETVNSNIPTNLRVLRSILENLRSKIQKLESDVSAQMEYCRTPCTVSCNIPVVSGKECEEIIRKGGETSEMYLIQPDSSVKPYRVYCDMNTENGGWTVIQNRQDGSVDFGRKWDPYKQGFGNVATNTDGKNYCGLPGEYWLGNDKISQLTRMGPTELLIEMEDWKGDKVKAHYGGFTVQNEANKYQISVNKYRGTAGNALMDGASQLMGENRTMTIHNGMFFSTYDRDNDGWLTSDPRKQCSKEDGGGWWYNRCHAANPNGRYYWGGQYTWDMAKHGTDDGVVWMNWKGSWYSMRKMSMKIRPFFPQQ
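Also added: labelled Tn7 tracer, 0.1 µM; Assay system: human fibrin DD(E) protein; Amount: 2 µM fibrin DD(E); Schedule: 10 min compound pre-incubation, 3 h probe incubation at room temperature; Repeats: one replicate per compound; Read-out basis: percent inhibition; Measured by: fluorescence polarization of the labelled Tn7 tracer.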
CendR NRP1 mod: alters CendR peptide binding to human NRP-1; inhibition, % at 25 µM; 360,000 compounds, 0.85% hits; FAM-RPARPAR peptide binding to NRP-1, fluorescence polarization;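 active = inhibition or corrected inhibition above about 18%, plus a signal ratio from 0.5 to 1.5, limit read from the data, passing the limit was not always enough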
DDE Tn6 FP inh: inhibitors of Tn6 peptide binding to human fibrin DD(E) | Fibrin DD(E) TRITC-Tn6 fluorescence polarization displacement | 370,000 compounds, 0.21% hits | inhibition, % at 8.3 µM | P02675;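 active = inhibition above a per-campaign cutoff: mean of compounds within control limits plus 3 SD, cut at about 15% in these data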
Of the large screens only hits and unclear results are named; the others gave an inactive call. Only some compounds are listed: those with a hit (about 2.9% of all), similar ones and a draw of the others.

COc1ccc(C(CC(=O)c2ccc(O)cc2)S(=O)(=O)c2ccc(C)cc2)cc1 (stereo not drawn)	KLK7 zymogen act 46
Cc1nn(-c2cccc([N+](=O)[O-])c2)c(N)c1-c1ccccc1	CRFR2-BP antag 56.5
CS(=O)(=O)N1CCc2cc(S(=O)(=O)N3CCN(Cc4ccc5c(c4)OCO5)CC3)ccc21	CRFR2-BP antag 57
O=C(CCCOc1ccc(Cl)cc1Cl)N1CCc2ccccc2C1	CendR NRP1 mod 29
Cc1cccc(CN[C@@H]2CC[C@@]34CCCN3C(=O)CCC[C@H]4C2)c1	none (no result: CRFR2-BP antag, KLK7 zymogen act, CRFR2-BP ag, CendR NRP1 mod)
COc1ccc(C2Nc3ccc(Br)cc3C(c3ccccc3)N2CC(=O)O)cc1 (stereo not drawn)	CRFR2-BP antag 86.5
C[C@H](NC(=O)Nc1ccc2c(c1)OCCO2)C(=O)O	CRFR2-BP antag 96
CC(C)(C)C(=O)Nc1sc2c(c1C#N)CCN(Cc1ccccc1)C2	CRFR2-BP ag 162
CC(C)C[C@H]1CN=C(N(C)C)N1CCCCc1ccccc1	none
CCn1c(=O)n2n(c1=O)[C@]1(C=C(C)C2)CN(Cc2ccc(OC)cc2OC)C(NC(=O)c2ccccc2)=N1	none (no result: CRFR2-BP antag, KLK7 zymogen act, CRFR2-BP ag, CendR NRP1 mod)
COc1ccc(C(=O)N/N=C/c2sc3ccccc3c2O)cc1	CRFR2-BP ag 50 (no result: KLK7 zymogen act, DDE Tn7 FP inh, DDE Tn6 FP inh)
COC(=O)c1cc2c(-c3ccccc3)cc3ccccn3c-2c1C(=O)OC	none
Clc1ccccc1Cn1ccc2ccc(-c3ccc4ccn(Cc5ccccc5Cl)c4c3)cc21	none (no result: CRFR2-BP antag, CRFR2-BP ag, CendR NRP1 mod)
COC(=O)c1cc(NC(=O)NC2CCCCN(Cc3ccc(Cl)cc3)C2=O)cc(C(=O)OC)c1 (stereo not drawn)	none (no result: CRFR2-BP antag, CRFR2-BP ag, CendR NRP1 mod)
O=C(Nc1nnc(C(F)(F)F)s1)c1ccc(Br)s1	CRFR2-BP antag 54, CRFR2-BP ag 98
CCOC(=O)Cc1cc(-c2ccc(O)cc2)nc2ccc3ccccc3c12	none
Cc1ccc2c(c1)c(/C=C/c1cc[n+](C)cc1)c(C)n2C	CRFR2-BP ag 53
CC(C)(N[C@@H](Cc1ccccc1)C(=O)NCC(c1ccccc1)c1ccccc1)C(=O)NC1CCCCC1	none (no result: CRFR2-BP antag, KLK7 zymogen act, CRFR2-BP ag, CendR NRP1 mod)
O=C(Nc1ccccn1)c1ccco1	none
O=C(c1cccc(NC2=NC3CS(=O)(=O)CC3S2)c1)N1CCN(c2ccc(F)cc2)CC1 (stereo not drawn)	none
CCCNC(=O)C1(CC2CC(c3ccccc3)=NO2)CCN(C(=O)c2ccccc2)CC1 (stereo not drawn)	CendR NRP1 mod 27
COc1cc(SC)ccc1C(=O)Nc1ncc(C)s1	CRFR2-BP antag 105
O=C(COc1ccccc1)NCc1ccco1	CRFR2-BP antag 65
COc1ccc(C2=NN(C(=O)CCC(=O)O)C(c3ccc(OC)c(OC)c3)C2)cc1 (stereo not drawn)	none
COc1ccc([C@@H](NC(=O)OC(C)(C)C)C(=O)OC(C)(C)C)cc1	none
C=CCN(C)C(C#Cc1ccccc1)c1ccccc1C(F)(F)F (stereo not drawn)	none (no result: CRFR2-BP antag, KLK7 zymogen act, CRFR2-BP ag, CendR NRP1 mod)
COc1cc(C=C2C(=O)c3ccccc3C2=O)cc(OC)c1	none
O=C(COC(=O)c1ccc([N+](=O)[O-])s1)Nc1cccc(S(=O)(=O)NC2=NCCCCC2)c1	CRFR2-BP antag 68
CCn1c(/C=C/c2ccccc2)nc2ccccc21	none
C=CCN(CC#Cc1ccccc1)Cc1ccc(OC)cc1	none (no result: CRFR2-BP antag, CRFR2-BP ag, CendR NRP1 mod)
Cc1ccsc1C1C=C(c2cccc(Br)c2)Nc2ncnn21 (stereo not drawn)	none (no result: KLK7 zymogen act, DDE Tn7 FP inh, DDE Tn6 FP inh)
CCOc1ccccc1NC(=O)CSc1nccn1-c1ccccc1	none
CC[C@@H](C)CN1C(=O)N[C@@H](CCc2ccccc2)C(C(C)=O)=C1C	CendR NRP1 mod 28
COC(=O)[C@]12C[C@H](CC(=O)N3CCSCC3)C(=O)N(Cc3ccc4c(c3)OCO4)C1=C[C@H](C(C)C)O[C@@H]2C1CC1	none (no result: CRFR2-BP antag, CRFR2-BP ag, CendR NRP1 mod)
